Results on 167 variants are retold here after the RNAGym collection of RNA variant scans (doi:10.1038/nmeth.2970).

B1: NELF-E aptamer (parent)
chain: CCCAACGACUGCCGAGCGAGAUUACGCUUGAGCGCCCCACUGAGGAUGCCCACGGGCGAUUGGGGCACGG

In this data set the parent is B1. Kind of data set: HiTS-RAP. Conditions: with NELF-E (Drosophila). Summed up:
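Aptamer DNA templates bearing a T7 promoter and a ter site were sequenced on an Illumina GAIIx flowcell. T7 RNA polymerase then transcribed them in situ, and GST-Tus halted transcription over 30 minutes at 37°C. After a 30-minute room-temperature equilibration with NELF-E-mOrange at 0.064 to 1000 nM in HEPES binding buffer, clusters were imaged, using only the first binding curve. Intensities normalised to sequencing intensity were averaged per sequence and fitted with weighted Hill fits to give Kd, retaining only fits whose variance stayed under 1,000,000.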
Turning to U22G C40U, the dissociation constant (Kd) was found to be 82.8 nM.
The result for U22G C40G reads 6.42 nM.
As for U22G G26A, the Kd came to 5.64 nM.
For the variant U22G G26U, the dissociation constant (Kd) was 4.84 nM.
G20U A46G: the Kd turned out to be 47.1 nM.
A21G U28C: the dissociation constant Kd worked out at 6.03 nM.
The result for A19G G55A reads 7.92 nM.
On to A19G G55U, for which the Kd came out at 10.6 nM.
The result for U22C U29G reads 5.29 nM.
The result for A19G A59G reads 36.8 nM; that for A19G A24G, 6.18 nM.
On to A19G A24U, for which the Kd was 7.26 nM.
Regarding A21C, the Kd amounted to 5.33 nM.
Turning to A21G, the Kd amounted to 5.04 nM.
For the variant A21U, the dissociation constant Kd was 5.14 nM.
Regarding A19G A67U, the equilibrium dissociation constant (Kd) came to 5.89 nM.
For the variant A19G A67G, the Kd is 5.94 nM.
On to U22G C38U, for which the Kd was determined as 8.32 nM.
As to A21U U29G, the Kd came out at 5.33 nM.
For A19G C35U, the Kd was 7.42 nM.
For the variant G20A A24G, the Kd was determined as 6.46 nM.
The result for A21G U23G reads 6.71 nM; that for U22G C36G, 7.35 nM.
With U22G C36U, the Kd stood at 6.89 nM.
For U22G C36A, the Kd worked out at 10.1 nM.
Next, U22G A52U: 17.5 nM; U22G A52G: 4.99 nM; U22G A52C: 6.52 nM.
Next, G20U: 6.04 nM; G20A: 5.25 nM; G20C: 5.82 nM.
Next, A19G U23G: 6.11 nM; U22G C51A: 8.46 nM.
Turning to U22G C51U, the Kd is 7.12 nM.
On to G20U U22G, for which the Kd was 6.52 nM.
For A19G A21G, the Kd was determined as 6.58 nM.
The result for A19C reads 4.44 nM; that for A19U, 5.02 nM; that for A19G, 5.18 nM.
Next, U22G A46U: 33 nM; U22G A46G: 35.8 nM; G20A U41G: 5.24 nM.
Consider G20U A39G, for which the Kd was 10.9 nM.
As for A19U U41G, the Kd worked out at 4.74 nM.
Regarding G20U U41G, the Kd worked out at 6.33 nM.
Next, G20U G65U: 7.46 nM.
Next, G18U A19G: 6.31 nM.
Next, G18U U29G: 7.47 nM; G20U U23G: 6.37 nM; A21G G64A: 9.49 nM.
For A19G A43G, the Kd stood at 8.78 nM.
In the case of A19G A52G, the Kd was determined as 5.06 nM.
As for A19G A52U, the Kd is 19.5 nM.
As for A19G C53U, the Kd worked out at 4.21 nM.
Turning to A19G U29C, the Kd is 6.11 nM.
Regarding A19G U29A, the Kd is 3.96 nM.
As for A19G U29G, the Kd is 5.87 nM.
In the case of A19G G26A, the Kd was 4.12 nM.
The result for A21G A24G reads 6.42 nM; that for A19U A21U, 6.8 nM.
Next, A19U A52U: 22.1 nM.
For the variant G20A U22G, the Kd worked out at 5.27 nM.
As for A21G U22G, the dissociation constant Kd stood at 5.72 nM.
With U22G G30A, the Kd worked out at 5.32 nM.
On to U22G G30U, for which the Kd was 6.56 nM.
Regarding U22G C49U, the Kd is 24.7 nM.
For A19G U22G, the Kd stood at 5.7 nM.
Regarding A19G U22C, the Kd was found to be 4.25 nM.
Next, G20U G54A: 20.1 nM; A19G U28C: 9.82 nM.
Next, U22C U23G: 5 nM.
For the variant U22C U41G, the Kd was 5.5 nM.
For the variant G18U U23G, the Kd was 6.43 nM.
Regarding A21U U22G, the Kd was found to be 5.31 nM.
With G20U U28C, the Kd came to 9.17 nM.
As to U22G C35A, the Kd stood at 7.18 nM.
Turning to U22G C35U, the dissociation constant Kd was 11.6 nM.
As to U22G C35G, the Kd is 6.38 nM.
As to U22A U23G, the Kd was found to be 5.34 nM.
Consider U22G C53A, for which the Kd came to 4.91 nM.
Turning to U22G C53U, the Kd was 4.04 nM.
The result for A21U A24G reads 5 nM.
Take A19G G54A: the Kd came to 15.1 nM.
The result for A19G U61A reads 24.3 nM.
In the case of A19G A39U, the Kd was 31.1 nM.
Next, A19G A39G: 9.35 nM; U22C: 4.53 nM; U22A: 5.46 nM.
As for U22G, the Kd was 4.92 nM.
As for G20U A24G, the Kd amounted to 6.87 nM.
Next, G20U U29G: 6.19 nM; G18U A24G: 5.98 nM; U22C U47A: 10.5 nM.
A19U U22G: the dissociation constant (Kd) is 6 nM.
Regarding A19U U29G, the Kd turned out to be 5.71 nM.
As for U22G A39G, the Kd was 8.32 nM.
Take U22G A39U: the Kd stood at 29.7 nM.
As to U22C A24G, the Kd was found to be 6.97 nM.
For A19G A46G, the Kd worked out at 20.6 nM.
Next, A19G G34A: 6.47 nM.
For A21U U23G, the dissociation constant (Kd) stood at 6.73 nM.
U22G C27U: the Kd stood at 4.34 nM.
U22G C27G: the dissociation constant Kd was determined as 8.09 nM.
As to U22G C37A, the dissociation constant (Kd) was 14.6 nM.
Consider U22G C37U, for which the Kd turned out to be 12.7 nM.
For the variant U22G C37G, the Kd came to 7.01 nM.
Next, U22G A31U: 5.65 nM; U22G A31G: 6.63 nM.
As to A19G G65U, the Kd was found to be 7.38 nM.
Next, A19G G65A: 6.12 nM; U22C C57U: 2.92 nM.
Turning to U22A A24G, the dissociation constant Kd is 7.66 nM.
For A19G G64A, the Kd came to 6.54 nM.
Consider U22G C25G, for which the equilibrium dissociation constant (Kd) was determined as 5.5 nM.
For U22G C25U, the Kd stood at 6.29 nM.
The result for U22G C33G reads 6.1 nM; that for U22G C33U, 5.57 nM; that for U22G A67G, 5.48 nM.
Take U22G A67U: the Kd came out at 7.3 nM.
In the case of G18U U22G, the Kd was 6.85 nM.
Next, G20U C57U: 7.84 nM; A21G A59U: 73 nM.
For the variant G20A A21G, the Kd came out at 7.05 nM.
With A19G C25G, the Kd came to 5.29 nM.
As to A19G C25U, the Kd was found to be 6.25 nM.
As for A21G U29G, the equilibrium dissociation constant (Kd) was 5.79 nM.
For A21U A67G, the Kd worked out at 5.54 nM.
Turning to A19G C33U, the Kd was 7.36 nM.
For A19G G30A, the Kd was 4.57 nM.
With A21U U41G, the Kd was 5.38 nM.
For the variant G20A U29G, the Kd was 4.98 nM.
As for U22G A43G, the dissociation constant Kd was found to be 22.8 nM.
The result for U22G A43U reads 56.4 nM; that for U22G G32U, 4.59 nM.
Next, U22G G32A: 4.39 nM; G20U G64A: 9.36 nM; A21G U41G: 6.21 nM.
A19G C66U: the Kd was determined as 5.18 nM.
On to A19U U23G, for which the Kd was 6.66 nM.
U22G C50A: the Kd was determined as 19.3 nM.
For U22G C50G, the Kd was found to be 7.97 nM.
Turning to U22G C50U, the Kd came to 12.9 nM.
With A19G U41G, the equilibrium dissociation constant (Kd) is 6.27 nM.
Take A19G U41C: the Kd was found to be 92.4 nM.
The result for U22G C66A reads 4.13 nM.
As to U22G C66U, the Kd stood at 5.67 nM.
Next, U22G G34A: 8.31 nM.
Turning to U22G A24U, the Kd was 7.45 nM.
Regarding U22G A24G, the dissociation constant Kd amounted to 5.62 nM.
With U22G A59U, the dissociation constant (Kd) was found to be 97.1 nM.
The result for U22G A59G reads 76.4 nM; that for G20U A31G, 8.41 nM; that for G20U A59G, 19.9 nM.
Next, A21G A46G: 39.1 nM.
Turning to A19G G63A, the dissociation constant Kd was determined as 19.1 nM.
Take A19G G63U: the equilibrium dissociation constant (Kd) is 14.8 nM.
The result for A19G A31G reads 6.72 nM; that for A19G A31U, 5.3 nM; that for G20A U23G, 5.94 nM.
Turning to A19U A24G, the Kd worked out at 5.61 nM.
The result for A21U C25G reads 6.57 nM.
As for G20U A21G, the Kd was determined as 5.12 nM.
Next, A19G U47G: 7.16 nM; A19G G20A: 6.4 nM; A19G G20U: 6.34 nM.
With A19G C57U, the Kd is 4.99 nM.
With U22G C57U, the Kd came to 6.19 nM.
